Measured values from BindingDB's records for doi:10.1021/jm051217c (University Hospital of The Westfälische …, 2006).

Legend:
Caspase-8 = Caspase-8 (Homo sapiens, UniProt Q14790); test: Inhibition of caspase 8
In short: (§1)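 Recombinant human caspase-1, -6 or -8 at 0.5 units per assay, preincubated 10 min at 37 °C with compound in DMSO at single doses from 5 pM to 500 µM. Fluorogenic AMC substrate then added at 10 µM final (caspase-1 Ac-YVAD-AMC, caspase-6 Ac-VEID-AMC, caspase-8 Ac-IETD-AMC) for a further 10 min. Read-out was AMC fluorescence. IC50 taken by nonlinear regression.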

Caspase-1 = target: T1, Caspase-1 (Homo sapiens, UniProt P29466); test: Inhibition of caspase 1; in short: as §1
T1 sequence (P29466 whole entry): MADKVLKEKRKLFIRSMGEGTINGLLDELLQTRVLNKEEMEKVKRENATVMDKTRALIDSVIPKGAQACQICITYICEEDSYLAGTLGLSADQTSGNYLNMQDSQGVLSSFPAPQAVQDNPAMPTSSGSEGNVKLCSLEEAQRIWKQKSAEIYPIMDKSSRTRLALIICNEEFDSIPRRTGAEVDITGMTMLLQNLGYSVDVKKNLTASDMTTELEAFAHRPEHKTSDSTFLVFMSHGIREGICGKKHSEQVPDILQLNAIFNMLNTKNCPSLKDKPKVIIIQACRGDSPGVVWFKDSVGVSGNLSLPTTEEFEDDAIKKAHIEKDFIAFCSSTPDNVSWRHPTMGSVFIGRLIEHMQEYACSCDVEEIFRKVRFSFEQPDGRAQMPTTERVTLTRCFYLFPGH

Caspase-6 = target: T2, Caspase-6 (Homo sapiens, UniProt P55212); test: Inhibition of caspase 6; in short: as §1
T2 sequence (P55212 whole entry): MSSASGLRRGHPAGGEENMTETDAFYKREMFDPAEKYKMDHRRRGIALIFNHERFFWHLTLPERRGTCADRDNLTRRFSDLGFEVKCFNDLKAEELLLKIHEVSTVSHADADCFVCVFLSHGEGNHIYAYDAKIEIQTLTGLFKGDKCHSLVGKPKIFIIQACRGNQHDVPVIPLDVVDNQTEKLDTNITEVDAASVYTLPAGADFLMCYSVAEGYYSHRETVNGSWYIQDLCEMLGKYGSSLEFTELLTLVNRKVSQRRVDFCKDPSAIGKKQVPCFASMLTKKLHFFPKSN

Measured: IC50

Sequence of Caspase-8 (Q14790 217-374 limits assumed): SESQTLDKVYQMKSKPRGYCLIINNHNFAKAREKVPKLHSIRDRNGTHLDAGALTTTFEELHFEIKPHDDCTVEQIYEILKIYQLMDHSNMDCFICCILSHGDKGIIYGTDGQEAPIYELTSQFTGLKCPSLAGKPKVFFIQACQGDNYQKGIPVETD
Sequence of Caspase-8 (Q14790 385-479 limits assumed): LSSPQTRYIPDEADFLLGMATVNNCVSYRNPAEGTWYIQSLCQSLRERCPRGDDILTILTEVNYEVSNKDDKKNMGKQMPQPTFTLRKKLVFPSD

CCC[CH2][Sn]([CH2]CCC)([CH2]CCC)[c]1ccc(CN2C(=O)C(=O)c3cc(S(=O)(=O)N4CCC[C@H]4COc4ccccc4)ccc32)cc1 [(S)-5-[1-(2-phenoxymethylpyrrolidinyl)sulfonyl]-1-(4-(tributylstannyl)benzyl)isatin]
> 500 µM: Caspase-8 | Caspase-1 | Caspase-6

CCC[CH2][Sn]([CH2]CCC)([CH2]CCC)[c]1ccc(CN2C(=O)C(=O)c3cc(S(=O)(=O)N4CCC[C@H]4COC)ccc32)cc1 [(S)-5-[1-(2-methoxymethylpyrrolidinyl)sulfonyl]-1-(4-(tributylstannyl)benzyl)isatin]
> 500 µM: Caspase-8 | Caspase-1 | Caspase-6
